# Results reported in ChEMBL document CHEMBL3351319, “Synthesis, biological evaluation and 3D-QSAR study of novel 4,5-dihydro-1H-pyrazole thiazole derivatives as BRAF(V⁶⁰⁰E) inhibitors” (Bioorg Med Chem, 2015).
# Columns and labels:
# [1] = Inhibition of full-length GST-tagged mouse BRAF V600E mutant using MEK1 as substrate preincubated for 1 hr
# Procedure, shortened: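 Mouse full-length GST-tagged BRAF V600E (7.5 ng) pre-incubated 1 h at room temperature with compound in assay dilution buffer. Reaction started by adding 200 ng His-tagged full-length human MEK1, 200 µM ATP (0.8 µCi hot ATP) and 30 mM MgCl2, then run 25 min at room temperature. Quenched with LDS buffer and heated 5 min at 70 °C. Products separated on 4-12% gel, which was dried and read on a phosphor screen. No-enzyme and no-inhibitor controls included, triplicate.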
# [2] = Antiproliferative activity against human WM266.4 cells after 48 hrs by MTT assay; type: functional, cell-based; conditions: WM 266-4, 48 h
# Procedure, shortened: (§1)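 Cells grown to log phase in RPMI 1640 with 10% FBS, seeded at 2 × 10^4 cells/mL and left 24 h at 37 °C, 5% CO2. Compounds added at pre-set concentrations, sorafenib as positive control, 48 h exposure. MTT (2.5 mg/mL in PBS) added for 4 h, then SDS-isobutanol-HCl extraction overnight at 37 °C. OD read at 570 nm. Three replicate wells per concentration, each assay run at least three times.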
# MCF7 [3] = assay: Antiproliferative activity against human MCF7 cells after 48 hrs by MTT assay; type: functional, cell-based; conditions: MCF7, 48 h; procedure, shortened: as §1
# MCF7 [4] = assay: Induction of apoptosis in human MCF7 cells assessed as viable cells at 1 uM after 48 hrs using annexin V-FITC/PI by flow cytometry (reference value: 91.07 %); type: functional; conditions: MCF7, 48 h, read-out: Activity
# MCF7 [5] = assay: Induction of apoptosis in human MCF7 cells assessed as early apoptotic cells at 1 uM after 48 hrs using annexin V-FITC/PI by flow cytometry (reference value: 3.52 %); type: functional
# MCF7 [6] = assay: Induction of apoptosis in human MCF7 cells assessed as late apoptotic cells at 1 uM after 48 hrs using annexin V-FITC/PI by flow cytometry (reference value: 5.12 %); type: functional
# MCF7 [7] = assay: Induction of apoptosis in human MCF7 cells assessed as necrotic cells at 1 uM after 48 hrs using annexin V-FITC/PI by flow cytometry (reference value: 0.29 %); type: functional
# MCF7 [8] = assay: Induction of apoptosis in human MCF7 cells assessed as viable cells at 3 uM after 48 hrs using annexin V-FITC/PI by flow cytometry (reference value: 91.07 %); type: functional; conditions: MCF7, 48 h, read-out: Activity
# MCF7 [9] = assay: Induction of apoptosis in human MCF7 cells assessed as early apoptotic cells at 3 uM after 48 hrs using annexin V-FITC/PI by flow cytometry (reference value: 3.52 %); type: functional
# MCF7 [10] = assay: Induction of apoptosis in human MCF7 cells assessed as late apoptotic cells at 3 uM after 48 hrs using annexin V-FITC/PI by flow cytometry (reference value: 5.12 %); type: functional
# MCF7 [11] = assay: Induction of apoptosis in human MCF7 cells assessed as necrotic cells at 3 uM after 48 hrs using annexin V-FITC/PI by flow cytometry (reference value: 0.29 %); type: functional
# WM 266-4 [12] = assay: Induction of apoptosis in human WM266.4 cells assessed as viable cells at 3 uM after 48 hrs using annexin V-FITC/PI by flow cytometry (reference value: 86.39 %); type: functional; conditions: WM 266-4, 48 h, read-out: Activity
# WM 266-4 [13] = assay: Induction of apoptosis in human WM266.4 cells assessed as viable cells at 1 uM after 48 hrs using annexin V-FITC/PI by flow cytometry (reference value: 86.39 %); type: functional; conditions: WM 266-4, 48 h, read-out: Activity
# WM 266-4 [14] = assay: Induction of apoptosis in human WM266.4 cells assessed as early apoptotic cells at 1 uM after 48 hrs using annexin V-FITC/PI by flow cytometry (reference value: 5.79 %); type: functional
# WM 266-4 [15] = assay: Induction of apoptosis in human WM266.4 cells assessed as late apoptotic cells at 1 uM after 48 hrs using annexin V-FITC/PI by flow cytometry (reference value: 6.56 %); type: functional
# WM 266-4 [16] = assay: Induction of apoptosis in human WM266.4 cells assessed as necrotic cells at 1 uM after 48 hrs using annexin V-FITC/PI by flow cytometry (reference value: 1.26 %); type: functional
# WM 266-4 [17] = assay: Induction of apoptosis in human WM266.4 cells assessed as early apoptotic cells at 3 uM after 48 hrs using annexin V-FITC/PI by flow cytometry (reference value: 5.79 %); type: functional
# WM 266-4 [18] = assay: Induction of apoptosis in human WM266.4 cells assessed as late apoptotic cells at 3 uM after 48 hrs using annexin V-FITC/PI by flow cytometry (reference value: 6.56 %); type: functional
# WM 266-4 [19] = assay: Induction of apoptosis in human WM266.4 cells assessed as necrotic cells at 3 uM after 48 hrs using annexin V-FITC/PI by flow cytometry (reference value: 1.26 %); type: functional
structure (smiles),measurement,setting,value
Cc1ccc(C2=NN(c3nc(-c4ccc(C(F)(F)F)cc4)cs3)C(c3cccs3)C2)cc1 (centres undefined),IC50,[1],6.18 µM
same,IC50,[2],2.11 µM
same,IC50,MCF7 [3],31.5 µM
Cc1ccc(C2=NN(c3nc(-c4ccc(Br)cc4)cs3)C(c3cccs3)C2)cc1 (centres undefined),IC50,[1],0.56 µM
same,IC50,[2],18.4 µM
same,IC50,MCF7 [3],2.01 µM
FC(F)(F)c1ccc(-c2csc(N3N=C(c4ccc(Br)cc4)CC3c3cccs3)n2)cc1 (centres undefined),IC50,[1],2.09 µM
same,IC50,[2],27.4 µM
same,IC50,MCF7 [3],7.81 µM
Clc1ccc(C2=NN(c3nc(-c4ccccc4)cs3)C(c3cccs3)C2)cc1 (centres undefined),IC50,[1],0.09 µM
same,IC50,[2],2.19 µM
same,IC50,MCF7 [3],0.19 µM
Fc1ccc(C2=NN(c3nc(-c4ccc(C(F)(F)F)cc4)cs3)C(c3cccs3)C2)cc1 (centres undefined),IC50,[1],1.01 µM
same,IC50,[2],5.12 µM
same,IC50,MCF7 [3],1.33 µM
COc1ccc(-c2csc(N3N=C(c4ccc(F)cc4)CC3c3cccs3)n2)cc1 (centres undefined),IC50,[1],5.12 µM
same,IC50,[2],4.42 µM
same,IC50,MCF7 [3],14.2 µM
CNC(=O)c1cc(Oc2ccc(NC(=O)Nc3ccc(Cl)c(C(F)(F)F)c3)cc2)ccn1 [SORAFENIB],IC50,[1],0.03 µM
same,IC50,[2],0.06 µM
same,IC50,MCF7 [3],0.19 µM
COc1ccc(C2=NN(c3nc(-c4ccc(OC)cc4)cs3)C(c3cccs3)C2)cc1 (centres undefined),IC50,[1],5.23 µM
same,IC50,[2],31.6 µM
same,IC50,MCF7 [3],16.2 µM
FC(F)(F)c1ccc(-c2csc(N3N=C(c4ccc(Cl)cc4)CC3c3cccs3)n2)cc1 (centres undefined),IC50,[1],0.05 µM
same,IC50,[2],0.12 µM
same,IC50,MCF7 [3],0.16 µM
same,viability at 1 µM,MCF7 [4],32.4%
same,Activity,MCF7 [5],39.15%
same,Activity,MCF7 [6],27.25%
same,Activity,MCF7 [7],1.2%
same,viability at 3 µM,MCF7 [8],19.8%
same,Activity,MCF7 [9],43.69%
same,Activity,MCF7 [10],33.01%
same,Activity,MCF7 [11],3.54%
same,viability at 3 µM,WM 266-4 [12],11%
same,viability at 1 µM,WM 266-4 [13],68.2%
same,Activity,WM 266-4 [14],14.13%
same,Activity,WM 266-4 [15],17.54%
same,Activity,WM 266-4 [16],0.09%
same,Activity,WM 266-4 [17],47.19%
same,Activity,WM 266-4 [18],38.25%
same,Activity,WM 266-4 [19],3.54%
Fc1ccc(C2=NN(c3nc(-c4ccccc4)cs3)C(c3cccs3)C2)cc1 (centres undefined),IC50,[1],0.67 µM
same,IC50,[2],0.17 µM
same,IC50,MCF7 [3],2.34 µM
Cc1ccc(C2=NN(c3nc(-c4ccccc4)cs3)C(c3cccs3)C2)cc1 (centres undefined),IC50,[1],3.88 µM
same,IC50,[2],7.52 µM
same,IC50,MCF7 [3],18.6 µM
COc1ccc(-c2csc(N3N=C(c4ccc(Cl)cc4)CC3c3cccs3)n2)cc1 (centres undefined),IC50,[1],0.19 µM
same,IC50,[2],1.31 µM
same,IC50,MCF7 [3],2.48 µM
COc1ccc(C2=NN(c3nc(-c4ccc(C(F)(F)F)cc4)cs3)C(c3cccs3)C2)cc1 (centres undefined),IC50,[1],10.9 µM
same,IC50,[2],8.11 µM
same,IC50,MCF7 [3],45.7 µM
COc1ccc(C2=NN(c3nc(-c4ccccc4)cs3)C(c3cccs3)C2)cc1 (centres undefined),IC50,[1],1.11 µM
same,IC50,[2],2.12 µM
same,IC50,MCF7 [3],9.01 µM
Fc1ccc(C2=NN(c3nc(-c4ccc(Br)cc4)cs3)C(c3cccs3)C2)cc1 (centres undefined),IC50,[1],1.86 µM
same,IC50,[2],0.22 µM
same,IC50,MCF7 [3],8.28 µM
COc1ccc(-c2csc(N3N=C(c4ccc(C)cc4)CC3c3cccs3)n2)cc1 (centres undefined),IC50,[1],0.11 µM
same,IC50,[2],3.77 µM
same,IC50,MCF7 [3],4.77 µM
COc1ccc(-c2csc(N3N=C(c4ccc(Br)cc4)CC3c3cccs3)n2)cc1 (centres undefined),IC50,[1],0.08 µM
same,IC50,[2],2.01 µM
same,IC50,MCF7 [3],0.68 µM
Brc1ccc(C2=NN(c3nc(-c4ccc(Br)cc4)cs3)C(c3cccs3)C2)cc1 (centres undefined),IC50,[1],8.87 µM
same,IC50,[2],13 µM
same,IC50,MCF7 [3],28.3 µM
Brc1ccc(C2=NN(c3nc(-c4ccccc4)cs3)C(c3cccs3)C2)cc1 (centres undefined),IC50,[1],2.19 µM
same,IC50,[2],1.87 µM
same,IC50,MCF7 [3],6.79 µM
COc1ccc(C2=NN(c3nc(-c4ccc(Br)cc4)cs3)C(c3cccs3)C2)cc1 (centres undefined),IC50,[1],4.01 µM
same,IC50,[2],5.87 µM
same,IC50,MCF7 [3],21.2 µM
Clc1ccc(C2=NN(c3nc(-c4ccc(Br)cc4)cs3)C(c3cccs3)C2)cc1 (centres undefined),IC50,[1],4.78 µM
same,IC50,[2],1.45 µM
same,IC50,MCF7 [3],14.7 µM
